Screening data from PubChem BioAssay.
Rtt109 HAT inh: C. albicans Rtt109 histone acetyltransferase inhibition; Q5AAJ8; purified Rtt109/Vps75, ThioGlo CoA-SH fluorescence, 4 h; inhibition, % at 34.9 µM; hit rate 0.16% among 330,000; AID 540336;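 active means inhibition of at least 50% in every replicate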
Target sequence (Q5AAJ8 whole entry, looked up): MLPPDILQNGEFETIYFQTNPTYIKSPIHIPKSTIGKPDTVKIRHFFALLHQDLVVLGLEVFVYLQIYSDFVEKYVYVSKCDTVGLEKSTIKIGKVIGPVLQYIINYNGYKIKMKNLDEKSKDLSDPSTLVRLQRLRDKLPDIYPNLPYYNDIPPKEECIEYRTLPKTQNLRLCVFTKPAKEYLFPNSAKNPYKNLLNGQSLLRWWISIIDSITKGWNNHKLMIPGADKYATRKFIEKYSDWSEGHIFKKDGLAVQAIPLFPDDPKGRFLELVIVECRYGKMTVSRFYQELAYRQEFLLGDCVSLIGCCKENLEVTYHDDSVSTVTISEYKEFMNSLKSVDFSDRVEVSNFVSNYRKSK
CAL PDZ FP-1: inhibitors of human CAL PDZ peptide binding; Q9HD26; purified CAL PDZ, TMR-peptide fluorescence polarization, 1 h; inhibition, % at 24.9 µM; hit rate 0.92% among 300,000;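 active means mean inhibition of at least 30% with at least half of replicates also reaching 30%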
DYRK1A inh: inhibitors of rat Dyrk1A kinase. Q63470. ADP-Glo luminescence, NFATc1 peptide. inhibition, % at 12.5 µM. hit rate 0.43% among 310,000. AID 504441; in the data active means inhibition above about 50%
CAL PDZ FP-2: blocks peptide binding to human CAL PDZ domain. hit rate 0.02% among 330,000. inhibition, % at 20 µM. purified CAL PDZ, TMR-peptide fluorescence polarization, 1 h. AID 504414;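 active means highest replicate inhibition of at least 40%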
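Material: tagged CAL PDZ domain; buffer or medium: 25 mM sodium phosphate pH 7.4, 150 mM NaCl, TCEP, IgG, Thesit; compound dosing: single point, 20 µM; schedule: 1 h incubation at room temperature before polarization reading; measured by: FP readout, S and P plane fluorescence; read-out basis: percent inhibition from loss of millipolarization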
CDK5 p35 inh: inhibitors of human CDK5/p35 kinase | Q00535+Q15078 | Recombinant CDK5/p35, ADP-Glo luminescence, 60 min | inhibition, % at 10 µM | hit rate 0.01% among 330,000 | AID 488839;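 active means highest replicate inhibition of at least 50% and at least 75% of replicates reaching 50%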
dFosB act: enhances mouse delta FosB homodimer DNA binding | purified delta FosB, TAMRA-CDK5 oligo fluorescence polarization; percent of positive-control signal above neutral wells | hit rate 0.99% among 340,000 | activation, % at 25 µM;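 active means mean activation above about 17%, with every replicate also reaching it, limit read from the data, passing the limit was not always enough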
Dyrk1A artifact: ADP-Glo luciferase interference, Dyrk1A counter-screen; ADP-Glo luciferase artifact assay, no Dyrk1A, luminescence; 1,300 tested, under 10 active; shares compounds with DYRK1A inh; AID 588348; AC50, µM (doses to about 12 µM);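 active means fitted half-maximal dose AC50 no more than ten times the top valid tested dose, with luminescence dropping as dose rises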
Hits are given with their value; – = inactive; ? = inconclusive; · = no result shown. A selection: hits, their analogues and other compounds. The true share with any hit is near 2.2%.

SMILES | Rtt109 HAT inh | CAL PDZ FP-1 | DYRK1A inh | CAL PDZ FP-2 | CDK5 p35 inh | dFosB act | Dyrk1A artifact
CCc1cc(-c2[nH]ncc2-c2ccc3c(c2)OCO3)c(O)cc1O | – | – | 52 | – | – | – | –
CC(Sc1nnc(C2CC2)n1N)C(=O)NC1CCCCC1C (stereo not given) | – | · | · | – | – | – | ·
Brc1ccccc1C1=Nn2c(nnc2-c2ccccc2)SC1 | – | – | 73 | – | – | – | –
O=C1c2ccccc2-c2onc3ccc(NCc4ccco4)c1c23 | – | – | – | – | – | – | ·
Cc1ccc(S(=O)(=O)N(C)C)cc1NC(=S)Nc1cccc2ccccc12 | – | – | – | – | – | – | ·
C[N+](C)(CCOc1ccccc1)Cc1ccccc1 | – | – | 69 | – | – | – | –
Cc1ccccc1C(=O)NNC(=O)CCCCC(=O)NNC(=O)c1ccccc1C | – | – | 66 | – | – | – | –
Fc1ccc(NC(=S)Nc2cccc3cnccc23)cc1 | – | – | 59 | – | – | – | –
COc1ccc(-n2c(Cn3c(=O)sc4ccccc43)nnc2SCC(=O)N2CCOCC2)cc1 | – | · | 56 | – | – | – | –
COc1ccc(N2Nc3n[nH]c(N)c3N2)cc1 | – | – | 61 | – | – | – | –
COc1cccc(NC(=O)Nc2ccc3c(c2)N(C)C(=O)CS3)c1 | – | – | 50 | – | – | – | –
Cc1ccc(-c2cc(C(=O)N/N=C/c3ccoc3)c3ccccc3n2)cc1 | – | – | – | – | – | – | ·
Cc1ccc2oc(=O)c3cnn(CC(=O)NC4CCCCC4C)c3c2c1 (stereo not given) | – | · | 61 | – | – | – | –
COc1cc(OC)cc(-c2c(C#Cc3ccsc3)c3cc(-c4ccc5cc[nH]c5c4)ccc3n2C)c1 | – | – | – | – | – | – | ·
COc1ccc(Nc2cc(C)c3ccc(O)cc3n2)cc1 | – | – | – | – | – | – | ·
Cc1nc2ccccc2c(=O)n1CCN1CCOCC1 | – | – | – | – | – | – | ·
Cn1c(=O)[nH]c2cc3ccccc3cc21 | – | – | 52 | – | – | – | –
CC(=O)Nc1ccc(NC(=O)[C@@H](NC(=O)c2ccccc2F)C(C)C)cc1 | – | – | – | – | – | – | ·
CC(=O)c1ccc(OCc2cc(C(=O)N3CCN(c4ccccc4)CC3C)no2)cc1 (stereo not given) | – | – | – | – | – | – | ·
Cc1nc(C(=O)N2CCCC(N3CCN(c4ccccc4C)CC3)C2)cs1 (stereo not given) | – | – | – | – | – | – | ·
S=C(Nc1cccnc1)Nc1cccc2cnccc12 | – | – | 60 | – | – | – | –
COC(=O)CSc1nc(N)c(C#N)c(C(C)C)c1C#N | – | – | 50 | – | – | – | –
C[C@H](C(=O)O)c1cccc(C(=O)c2ccccc2)c1 | – | – | – | – | – | – | ·
C[C@@H]1O[C@@H](O[C@H]2[C@H](O)[C@@H](O)[C@H](Oc3c(-c4ccc(O)c(O)c4)oc4cc(O)cc(O)c4c3=O)O[C@@H]2CO)[C@H](O)[C@H](O)[C@H]1O | – | – | 52 | – | – | – | –
CC(NC(=O)COC(=O)c1ccc([N+](=O)[O-])s1)c1ccccc1 (stereo not given) | · | – | 56 | – | – | – | –
SMILES | Rtt109 HAT inh | CAL PDZ FP-1 | DYRK1A inh | CAL PDZ FP-2 | CDK5 p35 inh | dFosB act | Dyrk1A artifact
CCC1COCCS(=O)(=O)N1Cc1ccccc1 (stereo not given) | – | – | 55 | – | – | – | –
CCCCCCCCCn1c2c(c(=N)c3c1CCC3)CCCC2 | ? | – | – | – | – | – | ·
CN(C)S(=O)(=O)c1cccc(NC(=S)Nc2cccc3cnccc23)c1 | – | – | 56 | – | – | – | –
CCC(C)[C@H]1CNCCN1CCc1cccc2ccccc12 (stereo not given in full) | – | – | 51 | – | – | – | –
COc1cc(/C=C2\Oc3cc(O)ccc3C2=O)ccc1O | – | – | 93 | – | – | – | –
C=CCn1c(SCC(=O)Nc2cc(C)on2)nc2c([nH]c3ccccc32)c1=O | – | – | · | – | – | – | ·
CCOc1cc(/C=C2\SC(=O)N(c3ccc(O)cc3)C2=O)ccc1O | – | – | – | – | – | – | ·
CCOc1ccc(-c2nc3c(s2)CCc2onc(-c4ccc(OC)cc4)c2-3)cc1 | – | – | – | – | – | – | ·
CC(/C=N/NC(=O)c1ccncc1)=C\c1ccccc1 | · | – | · | – | – | – | ·
COCCNC(=O)C1CCN(S(=O)(=O)c2c(C)noc2/C=C/c2cccs2)CC1 | – | – | – | – | – | – | ·
O=C(Nc1ccc(-n2cnnn2)cc1)c1cc(S(=O)(=O)N2CCCC2)ccc1Cl | – | – | – | – | – | – | ·
CCOCCCNC(=O)/C(C#N)=C/c1cc(Br)c(O)c(Br)c1 | – | – | 55 | – | – | – | –
CCOC(=O)C1=C(C)OC(N)=C(C#N)C1c1cc2c(cc1Br)OCO2 (stereo not given) | – | – | 54 | – | – | – | –
CCn1cc(C(=O)OCC(=O)Nc2ccc(S(=O)(=O)N3CCCC3)cc2)c(=O)c2ccc(C)nc21 | – | – | – | – | – | – | ·
O=c1c(O[C@@H]2O[C@H](CO)C(O)C2O)c(-c2ccc(O)c(O)c2)oc2cc(O)cc(O)c12 (stereo not given in full) | – | – | 64 | – | – | – | –
CC1Cc2cc(/C=C3/SC(=S)NC3=O)ccc2O1 (stereo not given) | – | – | 84 | – | – | – | –
O=C(CCCc1ccncc1)c1ccccc1 | – | – | · | – | – | – | ·
COc1cc(-c2oc3cc(O)cc(O)c3c(=O)c2O[C@@H]2O[C@H](COC3O[C@@H](C)[C@H](O)[C@@H](O)[C@H]3O)[C@@H](O)[C@H](O)[C@H]2O)ccc1O (stereo not given in full) | – | – | 71 | – | – | – | –
O=c1[nH]c(=S)[nH]c2sccc12 | – | – | 64 | – | – | – | –
Cc1ccc(C(=O)CCC(=O)N2CCN(c3ccc(F)cc3)CC2)cc1 | – | – | – | – | – | – | ·
COc1ccc(C(CNC(=O)c2ccc(C)c(S(=O)(=O)N3CCCCC3)c2)N2CCCC2)cc1 (stereo not given) | – | – | · | – | – | – | ·
Cc1n[nH]c(C)c1CCNC(=O)C1CCC(=O)N(Cc2ccccc2F)C1 (stereo not given) | – | – | – | – | – | – | ·
O=C(CN1CCOCC1)Nc1nc2ccc(F)cc2s1 | – | – | 51 | · | – | – | –
O=C1/C(=C/c2ccc(O)c(O)c2)Oc2cc(O)ccc21 | – | – | 68 | – | – | – | –
Cc1ccc2c(CC(=O)N3CCN(S(=O)(=O)c4ccccc4)CC3)coc2c1 | – | – | – | – | – | – | ·
